Series [1] deals with Quadruplex DNA. As to the kind of experiment: Stabilization of telomeric G-quadruplex DNA in human SiHa cells assessed as induction of DNA damage response by measuring gamma-H2AX foci formation per nucleus at 2 uM after 24 hrs by DAPI staining-based immunofluorescence method relative to control. In kind it is cell-based. A digest of the protocol: (§1)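 Cells were treated 24 h with 2 µM compound or 0.1% DMSO, then fixed (4% paraformaldehyde), permeabilized (0.5% Triton X-100) and blocked (5% goat serum). Staining used BG4 (80 ng/µL, 37 °C 3 h) with anti-FLAG, and/or γ-H2AX, TRF2 or POT1 antibodies at 4 °C overnight. Alexa 488/555 secondaries and DAPI followed. Foci or co-localized foci per nucleus were counted by confocal microscopy; mean ± SEM, two-tailed unpaired t test.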

For series [2], the system named is SiHa. As to the kind of experiment: Induction of apoptosis in human SiHa cells after 96 hrs by annexin V-FITC/propidium iodide staining-based flow cytometric method. In kind it is functional, cell-based. A digest of the protocol:
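SiHa cells were treated with compound or DMSO for 96 h, washed, resuspended in binding buffer, and stained with Annexin V-FITC and PI for 15 min in the dark. Apoptotic percentage was measured by flow cytometry; mean ± SEM.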
On the technique in general: A flow cytometer gives signals particle by particle.

For series [3], the system named is Quadruplex DNA. As to the kind of experiment: Stabilization of telomeric G-quadruplex DNA in human SiHa cells assessed as increase in phosphorylated CHK1 expression after 48 hrs by Western blot method. Format: cell-based. A digest of the protocol: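 SiHa cells were treated with compound for 48 h and lysed in RIPA buffer. 20 µg protein was run on 10% SDS-PAGE and transferred to PVDF. Blots were blocked in 3% BSA, probed with primary antibodies (1:1,000, 4 °C 16 h) for p-ATR, p-CHK1 and p-P53, then secondaries (1:2,000, 2 h at room temperature).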
For orientation: In western blotting, separated proteins are transferred to a membrane and probed.

The test system of series [4] is Quadruplex DNA. As to the kind of experiment: Stabilization of telomeric G-quadruplex DNA in human SiHa cells assessed as induction of telomere uncapping by measuring formation of micronuclei at 1 uM after 48 hrs by DAPI staining-based laser scanning microscopic method. Format: cell-based.
For series [5], the system named is Quadruplex DNA. As to the kind of experiment: Stabilization of telomeric G-quadruplex DNA in human SiHa cells assessed as increase in BG4 foci per nucleus at 2 uM after 24 hrs by DAPI staining-based immunofluorescence method relative to control. In kind it is cell-based. The procedure, abridged: as §1
The next series relates to Mus musculus. As to the kind of experiment: Toxicity in BALB/C-nu/nu mouse xenografted with human SiHa cells assessed as decrease in body weight at 10 to 20 mg/kg, ip administered daily for 3 weeks measured everyday during compound dosing. Format: organism-based. The note with it: in vivo, 504 h. The procedure, abridged: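 SiHa cells (1×10^7 per 100 µL, serum-free DMEM) were injected subcutaneously. Grown tumors were divided into pieces and implanted into BALB/C-nu/nu mice. Caliper volume (1/2 × L × W²) and body weight were recorded daily; tumors were weighed at the end.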
In general terms: Xenograft models place foreign cells or tissue in a host animal.

The test system of a further series is HL-60. As to the kind of experiment: Antiproliferative activity against human HL60 cells after 48 hrs by MTT assay. Format: functional, cell-based. The note with it: HL-60, 48 h. A digest of the protocol: (§2)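 Cells seeded at 5.0×10^3 per well and exposed to a range of compound concentrations for 48 h. MTT (2.5 mg/mL solution) was then added for 4 h, formazan was dissolved in DMSO, and OD was read at 570 nm. HL-60 was grown in RPMI-1640 with 10% FBS, the other lines in DMEM with 10% FBS, at 37 °C and 5% CO2. Triplicates; IC50 taken from mean OD versus concentration curves.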

The test system of series [6] is Quadruplex DNA. As to the kind of experiment: Stabilization of telomeric G-quadruplex DNA in human U2OS cells assessed as induction of DNA damage response by measuring gamma-H2AX foci formation per nucleus at 2 uM after 24 hrs by DAPI staining-based immunofluorescence method. Format: cell-based. A digest of the protocol:
as §1

A short description of series [7]: Inhibition of telomerase (unknown origin) by TRAP-LIG assay. Details: species or system Homo sapiens.
In series [8] the test system is Quadruplex DNA. As to the kind of experiment: Stabilization of telomeric G-quadruplex DNA in human SiHa cells assessed as delocalization of POT1 from TRF2 foci at 2 uM after 24 hrs by DAPI staining-based double immunofluorescence method. Format: cell-based. The procedure, abridged: as §1
The subject of series [9] is U2OS. As to the kind of experiment: Induction of telomeric G-quadruplex DNA formation in human U2OS cells assessed as increase in co-localization of BG4/TRF2 foci per nucleus at 2 uM after 24 hrs by DAPI staining-based double immunofluorescence method. In kind it is cell-based. A digest of the protocol:
as §1

The subject of series [10] is SiHa. As to the kind of experiment: Effect on POT1 expression in human SiHa cells at 1 uM after 48 hrs by Western blot method. In kind it is functional, cell-based.
Series [11] deals with Quadruplex DNA. As to the kind of experiment: Stabilization of telomeric G-quadruplex DNA in human SiHa cells assessed as decrease in TRF length at 0.5 to 1 uM after 21 days by chemiluminescence detection method. Format: cell-based. The procedure, abridged: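 SiHa cells were kept 21 days with 0.5 or 1 µM compound or 0.1% DMSO, with medium and compound renewed every 3 days. Genomic DNA was cut with HinfI/RsaI, run on 0.8% agarose, blotted to nylon, baked at 120 °C for 20 min, and TRF length detected by chemiluminescence.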

Series [12] has as its system U2OS. As to the kind of experiment: Cell cycle arrest in human U2OS cells assessed as accumulation at G2/M phase at 1 uM after 12 hrs by propidium iodide staining-based flow cytometric method. Format: functional. The procedure, abridged:
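SiHa or U2OS cells (2.0×10^5 per well) were treated with compound or DMSO for 12 h, fixed in ice-cold 70% ethanol overnight, and stained with 50 µg/mL PI plus RNase A for 30 min at room temperature in the dark. 10,000 events were collected by flow cytometry to give the phase distribution.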

Series [13] relates to Quadruplex DNA. As to the kind of experiment: Stabilization of F21T telomeric G-quadruplex DNA (unknown origin) assessed as change in melting temperature at 1 uM by FRET assay. In kind it is nucleic-acid assay. The procedure, abridged: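 FRET melting: 0.2 µM F21T or F10T (FAM/TAMRA-labelled), with or without 1.0 µM ligand, in 10 mM Tris-HCl pH 7.4 with 60 mM KCl. Excitation 470 nm, emission 530 nm, read every 1 °C from 37–99 °C at 1 °C/min with a 30 s hold. ΔTm = Tm(DNA+ligand) − Tm(DNA).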

The test system of another series is A549. As to the kind of experiment: Antiproliferative activity against human A549 cells after 48 hrs by MTT assay. Format: functional, cell-based. The note with it: A549, 48 h. A digest of the protocol: as §2
A short description of series [14]: Binding affinity to hairpin duplex DNA (unknown origin) at 40 uM by SPR method. The procedure, abridged:
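SPR: biotinylated HTG21 or hairpin DNA (200 nM) was folded in 50 mM Tris-HCl pH 7.4 with 100 mM KCl and captured to about 1,000 RU on an NLC chip against a blank reference cell. Ligand at 0.625–40 µM was injected at 25 µL/min (400 s association, 300 s dissociation) at 25 °C. The chip was regenerated with 1 M KCl and blank sensorgrams were subtracted.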

Series [15] has as its system Quadruplex DNA. As to the kind of experiment: Stabilization of telomeric G-quadruplex DNA in human SiHa cells assessed as induction of DNA damage response by measuring co-localization of gamma-H2AX and TRF2 foci per nucleus at 2 uM after 24 hrs by DAPI staining-based double immunofluorescence method. Format: cell-based. The procedure, abridged:
as §1

Series [16] concerns Quadruplex DNA. As to the kind of experiment: Stabilization of telomeric G-quadruplex DNA in human U2OS cells assessed as increase in BG4 foci per nucleus at 2 uM after 24 hrs by DAPI staining-based immunofluorescence method. Format: cell-based. The procedure, abridged:
as §1

The subject of series [17] is Quadruplex DNA. As to the kind of experiment: Stabilization of telomeric G-quadruplex DNA in human SiHa cells assessed as reduction of POT1/TRF2 co-localized foci per nucleus at 2 uM after 24 hrs by DAPI staining-based double immunofluorescence method. Format: cell-based. The procedure, abridged: as §1

The structures appear in SMILES notation. Active and inactive are the calls of the source. The rule behind the calls is not given here.

Consider one molecule from ChEMBL document CHEMBL4177752, “Discovery of Novel Schizocommunin Derivatives as Telomeric G-Quadruplex Ligands That Trigger Telomere Dysfunction and the Deoxyribonucleic Acid (DNA) Damage Response” (J Med Chem, 2018).

What is called IC50 is the point on the concentration scale where inhibition reaches its midpoint. The term ΔTm denotes the change in melting temperature against a reference sample. Turning to `CN(C)CCCNc1cc2nc(/C=C3\C(=O)Nc4cc(N5CCN(C)CC5)ccc43)[nH]c(=O)c2cc1F`, the results for the fold change (FC) with Quadruplex DNA [1] and in the series on Quadruplex DNA [5] were 3 and 2, respectively. Besides, the Activity result was “Dose-dependent effect” in the series with SiHa [2], “Dose-dependent effect” with Quadruplex DNA [3] and “Non-Toxic” in the series with Mus musculus. Further, the outcome in the series on Quadruplex DNA [4], with Quadruplex DNA [6], in the series with Quadruplex DNA [8], with U2OS [9], in the series on Quadruplex DNA [11] and with U2OS [12] was Active. Further, the outcome with Quadruplex DNA [15], in the series on Quadruplex DNA [16] and in the series with Quadruplex DNA [17] was Active. The 50% inhibitory concentration (IC50) in the series on HL-60 worked out at 2.5 µM; in series [7] it was 9.6 µM; with A549, 9.1 µM. Also, the outcome (in the series on SiHa [10]; in series [14]) was inactive. In addition, in the series with Quadruplex DNA [13], the ΔTm worked out at 23.5 °C.
